Experimental data of several laboratories.
Protocols differ between the studies behind these lines.
Target: MAP kinase-activated protein kinase 2 (MAPKAPK2, Homo sapiens, UniProt P49137)

Structure (SMILES) | test | conditions | endpoint | value
Cc1ccc(NC(=O)c2ccc(CN3CCN(C)CC3)cc2)cc1Nc1nc(-c2cccnc2)cs1 | cell-free assay | 0.5 µM | remaining signal | 102%
COc1cc(Nc2cnc(C#N)c(O[C@H](C)CN(C)C)n2)ncc1-c1cnn(C)c1 | enzyme activity, inhibitor, radiometric | 1 µM | remaining activity | 112%
Oc1cccc(-c2nc(N3CCOCC3)c3oc4ncccc4c3n2)c1 | enzyme activity, inhibitor | 10 µM | remaining activity | 90%
CCCOc1ccc(OC)c(F)c1C(=O)c1ccc(C(=O)N[C@@H]2CNC[C@H]2NC(=O)c2ccc3[nH]ncc3c2)cc1 | enzyme activity, inhibitor | 10 µM | remaining activity | 49%
Cc1ccc(NC(=O)c2ccc(C)c(C(F)(F)F)c2)cc1C#Cc1nn(C2CCC(O)CC2)c2ncnc(N)c12 (stereo not shown) | cell-free assay | 10 µM | remaining signal | 104%
CCN(CC)CCNC(=O)c1c(C)[nH]c(/C=C2\C(=O)Nc3ccc(F)cc32)c1C | enzyme activity, inhibitor | 0.3 µM | inhibition | 7%
Cc1cc(NC(=O)c2cccc3cc(-c4cccc5[nH]nc(N)c45)ccc23)ccc1F | enzyme activity, inhibitor | 0.1 µM | activity vs control | 95%
Nc1nc(NC2CCCCC2)sc1C(=O)c1ccccc1 | enzyme activity, inhibitor | 10 µM | remaining activity | 96%
CN1CC(Oc2cnc(C#N)cc2-c2ccn3nc(NC(=O)C4CC4)cc3c2)C1 | enzyme activity, inhibitor | 1 µM | inhibition | -21%
Cc1noc([C@H]2C[C@@H](c3ccc(C(F)(F)F)cc3)CN(C(=O)N3CCS(=O)(=O)C3)C2)n1 | cell-free assay, competition with immobilised ligand | 1 µM | remaining binding | 97%
FC(F)(F)Oc1cccc(-c2cnc3ccc(-c4ccncc4)nn23)c1 | enzyme activity, inhibitor, radiometric | 5 µM | activity vs control | 96%
Nc1ncnc2occ(-c3ccc(NC(=O)Nc4cc(C(F)(F)F)ccc4F)cc3)c12 | cell-free assay, inhibitor | 20 µM | remaining signal | 86%
CCC(=N\O)/C(C)=C/c1ccc(F)cc1 | cell-free assay, competition with immobilised ligand | 1 µM | remaining binding | 69%
CS(=O)(=O)Nc1cccc(-c2csc(NC(=O)CSc3nc4nccnc4c(=O)n3CCc3ccccc3)n2)c1 | enzyme activity, inhibitor | 10 µM | inhibition | 1%
Cc1sc(C(=O)NC2COC2)cc1-n1cc(NC(=O)Nc2c(F)cccc2Cl)cn1 | enzyme activity, inhibitor | 10 µM | remaining activity | 93.6%
Clc1ccc(Nc2nnc(Cc3ccncc3)c3ccccc23)cc1 | cell-free assay | 0.5 µM | remaining signal | 98.8%
Cc1ccc(Nc2nccc(N(C)c3ccc4c(C)n(C)nc4c3)n2)cc1S(N)(=O)=O | enzyme activity, inhibitor | 0.3 µM | inhibition | 4%

Structure (SMILES) | test | conditions | endpoint | value
CN(C)C(=O)Cn1cc(-c2nc([C@@](C)(c3ccc(-c4cnc(N)nc4)cc3)C3CC3)no2)cn1 | cell-free assay, competition with immobilised ligand | 1 µM | remaining binding | 92%
CCN(CC)c1ccc(C2=NNC(=O)CC2C)cc1[N+](=O)[O-] (stereo not shown) | enzyme activity, inhibitor | 10 µM | remaining activity | 86%
CCS(=O)(=O)c1cc2cc(C[C@@](O)(CC(C)(C)c3ccc(F)cc3C(N)=O)C(F)(F)F)[nH]c2cn1 | cell-free assay, competition with immobilised ligand | 1 µM | remaining binding | 100%
FC(F)c1nc2ccccc2n1-c1nc(N2CCOCC2)nc(N2CCOCC2)n1 | enzyme activity, inhibitor | 10 µM | remaining activity | 91%
CNc1cccc2cc(C(=O)Nc3ccc(C(=O)O)cc3)c(=O)[nH]c12 | enzyme activity, inhibitor | 10 µM | inhibition | 11%
CNC(=O)c1cc(Oc2ccc(NC(=O)Nc3ccc(Cl)c(C(F)(F)F)c3)cc2)ccn1 | enzyme activity, inhibitor | 10 µM | inhibition | 6%
O=C(Nc1cnn(-c2csc(C(=O)NC3COC3)c2)c1)Nc1c(F)cccc1Cl | enzyme activity, inhibitor | 5 µM | remaining activity | 99.8%
COc1cc2ncnc(Nc3ccc(Oc4ccccc4)c(C)c3C)c2cc1OC | enzyme activity, inhibitor | 1 µM | inhibition | -17%
O=C1CCc2cc(Nc3cc(OC4CCOCC4)c([N+](=O)[O-])cc3Cl)ccc2N1 | cell-free assay, competition with immobilised ligand | 1 µM | remaining binding | 99%
CC(C)c1ccc(NC(=O)c2cccs2)c(-c2nc3ccccc3[nH]c2=O)c1 | enzyme activity, inhibitor | 1 µM | activity vs control | 103%
CN(C)C1CCN(CC#Cc2nn(C3CCCC3)c3nc(NCc4ccccc4)ncc23)C1 (stereo not shown) | enzyme activity, inhibitor, FRET | 1 µM | inhibition | -2%
C[C@H](NC(=O)c1cnc2n1[C@](C)(Cc1ccc(C#N)cc1)C(=O)N2c1cc(Cl)c(F)c(Cl)c1)C(=O)NC1(c2ccccn2)CC1 | cell-free assay, competition with immobilised ligand | 1 µM | remaining binding | 100%
CC(C)(C)c1nc2c(s1)c1nc(N)ncc1c1ccc(NS(=O)(=O)c3c(F)cccc3F)c(F)c12 | enzyme activity, inhibitor, radiometric | 1 µM | remaining activity | 69%
c1ccc(N2CCN(Cc3nc4ccccc4[nH]3)CC2)nc1 | binding, competition with immobilised ligand | 1 µM | remaining binding | 100%
O=C1NC(=O)c2cc(Nc3ccc(F)cc3)c(Nc3ccc(F)cc3)cc21 | cell-free assay | 0.5 µM | remaining signal | 95.7%
Cc1nc(C2CCN(C(=O)c3ccc(OC(F)(F)F)cc3N)CC2)c2ncc(N3CCN(C)CC3)cc2n1 | cell-free assay, competition with immobilised ligand | 1 µM | remaining binding | 100%
CCCS(=O)(=O)Nc1ccc(F)c(C(=O)c2c[nH]c3ncc(-c4ccc(Cl)cc4)cc23)c1F | enzyme activity, inhibitor | 1 µM | inhibition | < 10%
